{"data": "Published values from different studies"}
{"SMILES": "Cc1ncc2n1-c1ccc(Cl)cc1C(c1ccccc1F)=NC2", "assay": "metabolic stability", "system": "dog, hepatocytes", "quantity": "half-life", "result": "0.616 h"}
{"SMILES": "CC(=O)Oc1ccc(C=CC(=O)O)cc1OC(C)=O", "target or system": "HaCaT", "assay": "cell growth or viability, MTT", "setting": "24 h", "quantity": "CC50", "result": "> 250 µM"}
{"SMILES": "O=C(O)CCCOc1ccc(F)cc1-c1cc(-c2ccccc2C(F)(F)F)n(-c2ccccc2)n1", "assay": "general toxicity", "system": "rat", "setting": "intravenous, 25 µg/kg, single dose", "quantity": "NOAEL", "result": "≥ 0.025 mg/kg"}
{"SMILES": "COc1cc(C2C3=C(COC3=O)N(CCO)c3cc4c(cc32)CCC4)cc(OC)c1OC (centres unmarked)", "assay": "general toxicity", "system": "female Sprague-Dawley rat", "setting": "intraperitoneal, single dose", "quantity": "MTD", "result": "≥ 400 mg/kg"}
{"SMILES": "CC(=O)c1c(C)c2cnc(Nc3ccc(C4CCN(CCS(C)(=O)=O)CC4)cn3)nc2n(C2CCCC2)c1=O", "assay": "metabolic stability", "system": "dog, liver S9", "quantity": "half-life", "result": "1.72 h"}
{"SMILES": "Cc1ccc2cc(N3CCC4(O)C(=O)c5cc(C)c(C)cc5N=C34)ccc2n1 (centres unmarked)", "assay": "general toxicity", "system": "rat", "setting": "intravenous, multiple doses", "quantity": "NOAEL", "result": "≥ 20 mg/kg"}
{"SMILES": "CC(C)CC(=O)OC[C@H]1O[C@@](C#N)(c2ccc3c(N)ncnn23)[C@H](O)[C@@H]1O", "assay": "metabolic stability", "system": "dog, plasma", "setting": "5 µM", "quantity": "half-life", "result": "> 3.1 h"}
{"SMILES": "COC(=O)C=Cc1ccc(OC(C)=O)c(OC(C)=O)c1", "target or system": "HaCaT", "assay": "cell growth or viability, MTT", "setting": "24 h", "quantity": "CC50", "result": "201 µM"}
